Screening data deposited in PubChem BioAssay by several laboratories.
This excerpt belongs to a sample that is enriched for hits.
Diaphorase act – diaphorase activation or chemical reduction counter-screen; Diaphorase/resazurin coupled assay, resorufin fluorescence, 16 min; hits give high values; 1 = vehicle wells, 0 = NADH-free wells; activation factor at 20 µM; 0.005% of 190,000 active;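 active = diaphorase activity raised at least twofold by the compound at 20 µM; inactive = activation factor below 2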
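Assay system: Purified diaphorase enzyme from Clostridium kluyveri | Amount: Enzyme 0.07 U/mL final | Dosing: Compound 20 µM once, DMSO 1% | Timing: 16 min reaction at room temperature | Detection: Fluorescence, excitation 544 nm and emission 590 nm | Evaluation: Higher resorufin formation from activation or reduction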
Redox H2O2 prof – compounds producing H2O2 with reducing agent – biochemical, NIH compound library profiling, artefact control for MLSCN library redox annotation, primary screen; DTT-dependent redox cycling H2O2, phenol red/HRP absorbance; 100% = 100 µM peroxide control, 0% = buffer; 0.03% of 200,000 active; activation, % at 10 µM;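 active = activation of at least 50% relative to the plate's high and low controls in the primary single-dose screen; inactive = activation below 50%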;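 note: compound incubated with DTT at 0.8 mM final as the reducing agent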
PfG6PD inh – PfG6PD (Plasmodium falciparum) enzyme inhibition; PfGluPho enzyme, NADPH resazurin-diaphorase fluorescence; inhibition, % at 20 µM; 0.78% of 350,000 active;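 active = inhibition reaching at least a set limit at 20 µM in the primary screen, cut at about 59% in these data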
L major viab – inhibitors of Leishmania major promastigote growth; inhibition, % at 10 µM; Leishmania major promastigotes, resazurin fluorescence viability; AID 1063; 9% of 200,000 active;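 note: promastigotes grown with compound for 44 hours at 28 °C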
G6PDH counter – inhibits Leuconostoc G6PDH, flagging false hits in G6PDH-based assays. Purified L. mesenteroides G6PDH, diaphorase/resazurin coupled fluorescence, 45 min. inhibition, % at 5 µM. 0.12% of 200,000 active
Diaph inh CS – inhibits diaphorase or chemically oxidizes, flagging diaphorase assay artifacts. 0.69% of 190,000 active. diaphorase resazurin-to-resorufin fluorescence, NADH, 16 min; bacterial (C. kluyveri) enzyme, not human. inhibition, % at 20 µM. AID 1217;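 active = primary screen inhibition at 20 µM above a set limit, cut at about 50% in these data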
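Assay system: diaphorase enzyme from Clostridium kluyveri. Quantity: enzyme working solution with 0.14 U/mL diaphorase. Schedule: reaction incubation of 16 min at room temperature. Technique: resorufin fluorescence, excitation 544 nm, emission 590 nm. Controls: No-NADH positive control and DMSO neutral control.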
Large screens that a line does not name were inactive. Cut-off read from the data, not from the text of the source, unless noted: active = inhibition above about 50%; inactive = the rest.

CCCCCC(=O)N1C[C@@H](n2cc(C3CC3)nn2)[C@H](O)C[C@@H]1c1ccc(C)cc1	none (no result: Diaphorase act, Redox H2O2 prof, L major viab, G6PDH counter, Diaph inh CS)
COCCNCCCCSc1ccc(Cl)cc1	L major viab 91.6
N#CCc1ccc(NC(=O)c2ccc(S(=O)(=O)N3CCOCC3)cc2)cc1	none (no result: Diaphorase act, Redox H2O2 prof, L major viab, G6PDH counter, Diaph inh CS)
COc1ccc(-c2cc(=O)oc3cc(OCC(C)=O)ccc23)cc1	L major viab 64
O=C(CSc1ccc2c(c1)OCCO2)Nc1ccc(N2CCOCC2)cc1	none
CC1CCc2c(sc(NC(=O)CSc3ncn[nH]3)c2C#N)C1 (stereo not given)	none (no result: Diaphorase act, Redox H2O2 prof, L major viab, G6PDH counter, Diaph inh CS)
Cc1cc(S(=O)(=O)N(Cc2ccccc2F)C2CC2)ccc1-n1cnnn1	L major viab 100
Cc1ccc(S(=O)(=O)CCC(=O)NCc2ccccc2F)cc1	none (no result: Diaphorase act, Redox H2O2 prof, L major viab, G6PDH counter, Diaph inh CS)
O=C1CNC(=O)N1CC(O)Cn1c2ccccc2c2ccccc21 (stereo not given)	none
COc1ccc(S(=O)(=O)N2CCN(S(=O)(=O)c3ccc4c(c3)OCCO4)CC2)cc1C	L major viab 60.9
Cc1c(OCc2ccc(C(=O)O)cc2)ccc2c(-c3ccccc3)cc(=O)oc12	none (no result: Diaphorase act, Redox H2O2 prof, L major viab, G6PDH counter, Diaph inh CS)
O=C(Nc1cccc(-c2nnc(-c3ccco3)o2)c1)C(c1ccccc1)c1ccccc1	L major viab 99.9
CSc1ccc(CN(C)CC(=O)NC(=O)NCCC2=CCCCC2)cc1	none (no result: Diaphorase act, Redox H2O2 prof, L major viab, G6PDH counter, Diaph inh CS)
CC1(C(=O)O)COC(c2ccc([N+](=O)[O-])cc2)OC1 (stereo not given)	none
COC(C[C@@H](O)[C@@H](C)[C@H](O)COCc1ccccc1)OC	none (no result: Diaphorase act, Redox H2O2 prof, L major viab, G6PDH counter, Diaph inh CS)
CC(C)(C)c1ccc(S(=O)(=O)O/N=C2/CCCCC2c2ccc([N+](=O)[O-])cc2[N+](=O)[O-])cc1 (stereo not given)	L major viab 53
CC(C)CC(NC(=O)c1ccc(Cl)cc1)C(=O)O (stereo not given)	L major viab 84
Cn1c(=O)oc2cc(S(=O)(=O)N3CCC(C(=O)NCc4ccccc4Cl)CC3)ccc21	none (no result: Diaphorase act, Redox H2O2 prof, L major viab, G6PDH counter, Diaph inh CS)
O=C(COc1ncnc2ccccc12)Nc1ccc(Cl)c([N+](=O)[O-])c1	L major viab 72
COC(=O)C1=C(O)CSC1=Nc1ccc(C)cc1	L major viab 57.6
CCN(CC)S(=O)(=O)c1cc(NC(=O)C(=O)c2c(-c3ccccc3)cc3ccccn23)ccc1C	L major viab 91
Cc1cc(OCC(O)CN2C(C)CCCC2C)ccc1C(C)C (stereo not given)	L major viab 97
COc1ccc(C(=O)N/C(=C/c2cccs2)C(=O)NCCCn2ccnc2)cc1OC	none
CN1CCN(C(=O)c2cc([N+](=O)[O-])ccc2Cl)CC1	none (no result: Diaphorase act, Redox H2O2 prof, L major viab, G6PDH counter, Diaph inh CS)
CCN(CC)c1ccc(NC(=O)c2cnccn2)cc1S(=O)(=O)Nc1ccc(OC)cc1	L major viab 64
O=C(NCCc1ccccc1)C1CCN(Cc2ccccc2F)CC1	L major viab 71
C1=CCC(CN2CCN(C3CCCCCC3)CC2)CC1 (stereo not given)	L major viab 89.9
Clc1ccc(-n2cccc2/C=N/n2cnnc2)cc1	none
CC(NCc1ccncc1)C12CC3CC(CC(C3)C1)C2 (stereo not given)	L major viab 68.5
CC(=O)OCC1(C)CN(c2ccccc2)N(C(C)=O)C1=O (stereo not given)	none
CS(=O)(=O)c1ccc(Cl)c(NC(=O)Cc2c(F)cccc2Cl)c1	none
Cc1cc(C(=O)COC(=O)C23CC4CC(CC(O)(C4)C2)C3)c(C)n1C	none (no result: Diaphorase act, Redox H2O2 prof, L major viab, G6PDH counter, Diaph inh CS)
Cc1cccc(Nc2ncccc2C(=O)NCc2cccs2)c1C	L major viab 78.8
O=C(CCN1CCOCC1)c1ccc(Cl)cc1	L major viab 72
O=S(=O)(c1cccc(F)c1)N1CCN(Cc2ccc3c(c2)OCO3)CC1	L major viab 73.6
O=C(CC12CC3CC(CC(C3)C1)C2)NC1CC1	none (no result: Diaphorase act, Redox H2O2 prof, L major viab, G6PDH counter, Diaph inh CS)
CCOC(=O)C1=C(N)OC2=C(C(=O)CC(C)C2)C1c1cccnc1 (stereo not given)	L major viab 70
CC(C)[C@H](NC(=O)c1ccc(Cl)c([N+](=O)[O-])c1)C(=O)NCc1ccc(F)cc1	none
CC1C=CCC2C(=O)N(c3cc(Cl)ccc3O)C(=O)C12 (stereo not given)	none
Cc1ccc2cc(CN(CCCN(C)C)C(=S)NCc3ccccc3)c(=O)[nH]c2c1C	L major viab 94.7
Cc1nn(Cc2ccccc2)c(C)c1NC(=O)Cn1nc([N+](=O)[O-])c(Cl)c1C	none
O=C(NNc1ccc(C(F)(F)F)cc1[N+](=O)[O-])c1ccc(NS(=O)(=O)c2ccc(F)cc2)cc1	L major viab 51.8
Cc1ccc(SCCCCN2CCNCC2)cc1	L major viab 100
O=C1c2cnc3nc(SCc4cccc(Cl)c4)nn3c2CC2c3ccccc3CCN12 (stereo not given)	L major viab 56
CC1CC(N(C(=O)C2CC2)c2ccccc2)c2ccccc2N1C(=O)C1CC1 (stereo not given)	none
O=C1/C(=C/c2ccncc2)Oc2cc(OS(=O)(=O)c3ccccc3)ccc21	none (no result: Diaphorase act, Redox H2O2 prof, L major viab, G6PDH counter, Diaph inh CS)
COCOCCn1cc(CN2CCS(=O)(=O)N(Cc3ccc(-c4ccc(Cl)nc4)cc3)C(CC(C)C)C2=O)nn1 (stereo not given)	none (no result: Diaphorase act, Redox H2O2 prof, L major viab, G6PDH counter, Diaph inh CS)
O=C(CCC1CCCCC1)Nc1c[nH]c(=O)[nH]c1=O	none
O=C(Nc1ncc(Cc2ccccc2)s1)c1cccs1	none
O=C(CCN1CCN(CCO)CC1)Nc1ccc(OCc2ccccc2)cc1	L major viab 61
CN(C)CCCNc1ncc(C(F)(F)F)cc1Cl	none
COc1ccc(N2CCC(CNC(=O)Nc3cccc(OC)c3)C2)cc1 (stereo not given)	Diaph inh CS 56.8
CN(C)CCN1CCc2ccccc21	L major viab 78.2
Fc1ccccc1OCCCCCCN1CCCC1	L major viab 98
Cc1ccc2ncnc(Nc3ccccc3)c2c1	L major viab 65
CCSc1nnc2c(n1)[nH]c1c(C)cccc12	none
CC(=O)NC1(c2ccccc2)CCN(c2cc(C)nc(-c3ccccc3)n2)CC1	none
CC(C)COP(=O)(OCC(C)C)C(Nc1ccccc1)c1ccccc1 (stereo not given)	none (no result: Diaphorase act, Redox H2O2 prof, L major viab, G6PDH counter, Diaph inh CS)
COc1ccc(N(CC(=O)N2CCC(Cc3ccccc3)CC2)S(C)(=O)=O)cc1	none
CN(CCCNC(=O)c1cc2c(Cl)nc3ccccc3c2s1)Cc1ccccc1	L major viab 93.3
CCc1cccc(OCCCCNCCCOC)c1	L major viab 99.2
CCO[C@H]1OC(C(=O)N2CCN(C)CC2)=C[C@@H](c2ccc(C(F)(F)F)cc2)[C@@H]1CCCO	Diaph inh CS 74
